This is an account of results in ChEMBL document CHEMBL3091319, “Chemical synthesis and biological validation of immobilized protein kinase inhibitory Leucettines” (Eur J Med Chem, 2013).

For orientation: IC50 means the concentration that inhibits the measured activity by half.

Activity calls are given as the source filed them. No cut-off for these calls is given here.

Assay [1] addresses Glycogen synthase kinase-3 (Sus scrofa, UniProt B2LUN4+I6LNT8). Put plainly: Inhibition of porcine brain GSK-3alpha/beta using YRRAAVPPSPSLSRHSSPHQSpEDEEE as substrate. In short, it runs like this: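 Reaction harvested onto P81 paper, washed in 1% phosphoric acid, and scintillation-counted. Blanks subtracted; activity as % of the no-inhibitor activity, with DMSO controls. IC50 from dose-response curves.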

In assay [2] the target is Dual specificity protein kinase CLK3 (Mus musculus, UniProt O35492). Put plainly: Inhibition of mouse recombinant CLK3 expressed in Escherichia coli using GRSRSRSRSRSR as substrate. Summed up: (§1)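 Human DYRKs and mouse CLKs were expressed in E. coli as GST fusions and purified on glutathione-agarose. Each was assayed with RS peptide substrate and [γ-33P]ATP in buffer D at 30 °C for 30 min. Phosphorylation was read on P81 filters by scintillation. Activity is given as % of maximal after blank subtraction, and IC50 was derived from dose-response curves.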
Chain of Dual specificity protein kinase CLK3 (O35492 whole entry, the tested form may be a part): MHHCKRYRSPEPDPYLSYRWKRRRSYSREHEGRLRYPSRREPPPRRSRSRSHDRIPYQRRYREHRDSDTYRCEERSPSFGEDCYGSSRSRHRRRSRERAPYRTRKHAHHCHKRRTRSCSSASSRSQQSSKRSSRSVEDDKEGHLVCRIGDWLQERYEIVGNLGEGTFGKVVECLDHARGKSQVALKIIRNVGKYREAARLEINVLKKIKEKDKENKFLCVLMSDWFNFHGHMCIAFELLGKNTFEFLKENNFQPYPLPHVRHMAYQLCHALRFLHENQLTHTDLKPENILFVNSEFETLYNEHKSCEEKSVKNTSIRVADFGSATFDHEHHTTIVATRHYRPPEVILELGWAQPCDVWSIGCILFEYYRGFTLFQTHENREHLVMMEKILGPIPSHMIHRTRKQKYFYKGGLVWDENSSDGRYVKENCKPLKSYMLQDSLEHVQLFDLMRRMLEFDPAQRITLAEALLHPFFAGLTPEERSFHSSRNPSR

Assay [3] concerns the target Dual specificity protein kinase CLK2 (Mus musculus, UniProt O35491). Kind of assay: Inhibition of mouse recombinant CLK2 expressed in Escherichia coli using GRSRSRSRSRSR as substrate. In short, it runs like this: as §1
Assay [4] concerns the target Dual specificity protein kinase CLK1 (Mus musculus, UniProt P22518). Kind of assay: Inhibition of mouse recombinant CLK1 expressed in Escherichia coli using GRSRSRSRSRSR as substrate. In short, it runs like this:
as §1

Assay [5] can be described thus: Inhibition of porcine brain CK1delta/epsilon using RRKHAAIGpSAYSITA as substrate. Details: species or system Sus scrofa. Summed up: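 Native porcine brain CK1δ/ε was assayed with the CKS phosphopeptide substrate, [γ-33P]ATP and buffer D for 30 min at 30 °C. Product was captured on P81 paper and counted by scintillation. IC50 was calculated from dose-response curves, with activity as % of the no-inhibitor control.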

In a further assay the target is CDK9/cyclin T1 (Homo sapiens, UniProt P50750). Kind of assay: Inhibition of human recombinant CDK9/cyclin T using YSPTSPSYSPTSPSYSPTSPSKKKK as substrate. The assay is classed as protein-complex assay. In short, it runs like this:
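CDK9/cyclin T was human recombinant, made in insect cells. It was run like the CDK1 radiometric assay: buffer D with [γ-33P]ATP, 30 min at 30 °C, CDK7/9 tide peptide substrate, P81 capture and scintillation counting. IC50 came from dose-response curves relative to a DMSO control.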

In another assay the target is CDK2/Cyclin A2 (Homo sapiens, UniProt P24941). Put plainly: Inhibition of human recombinant CDK2/cyclin A using [gamma-33P]-ATP after 30 mins by scintillation counting. In kind it is protein-complex assay. Summed up: (§2)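 Native starfish M-phase CDK1/cyclin B or human recombinant CDK2 or CDK5/p25 was incubated with histone H1 (1 mg/mL) and [γ-33P]ATP in buffer D (10 mM MgCl2, 1 mM EGTA, 1 mM DTT, 25 mM Tris/HCl, heparin) at 30 °C for 30 min. BSA was added except for CDK2. Reactions were spotted on P81 paper, washed in 1% phosphoric acid and counted by scintillation. Activity is expressed as % of the no-inhibitor control with blanks subtracted. IC50 was taken from dose-response curves.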

A short description of assay [6]: Inhibition of M phase starfish oocytes CDK1/cyclin B using [gamma-33P]-ATP after 30 mins by scintillation counting. Details: species or system Asteroidea. In short, it runs like this:
as §2

The species entered for the next assay is Mus musculus. Put plainly: Binding affinity to GSK3 in mouse brain extracts by Western blot analysis. In kind it is tissue-based. Summed up: (§3)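 Mouse brains homogenized and sonicated in Mops pH 7.2 buffer with β-glycerophosphate, phosphatase and protease inhibitors, spun 15 min at 17,000×g at 4 °C. Extract (1 or 2 mg total protein) rotated 30 min at 4 °C with ligand-linker coupled via amine to CNBr-activated Sepharose. Beads washed 4×, boiled 3 min in LDS/DTT, then 10% Bis-Tris SDS-PAGE and immunoblot with specific antibodies and ECL.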

Assay [7] deals with Dual specificity tyrosine-phosphorylation-regulated kinase 1A (Mus musculus) (UniProt Q61214). Kind of assay: Binding affinity to DYRK1A in mouse brain extracts by Western blot analysis. The assay is classed as tissue-based. In short, it runs like this:
as §3
A general note: In western blotting, separated proteins are transferred to a membrane and probed.

Assay [8] has as its target T1, Dual specificity tyrosine-phosphorylation-regulated kinase 3 (Homo sapiens, UniProt O43781).
T1 sequence (O43781 whole entry): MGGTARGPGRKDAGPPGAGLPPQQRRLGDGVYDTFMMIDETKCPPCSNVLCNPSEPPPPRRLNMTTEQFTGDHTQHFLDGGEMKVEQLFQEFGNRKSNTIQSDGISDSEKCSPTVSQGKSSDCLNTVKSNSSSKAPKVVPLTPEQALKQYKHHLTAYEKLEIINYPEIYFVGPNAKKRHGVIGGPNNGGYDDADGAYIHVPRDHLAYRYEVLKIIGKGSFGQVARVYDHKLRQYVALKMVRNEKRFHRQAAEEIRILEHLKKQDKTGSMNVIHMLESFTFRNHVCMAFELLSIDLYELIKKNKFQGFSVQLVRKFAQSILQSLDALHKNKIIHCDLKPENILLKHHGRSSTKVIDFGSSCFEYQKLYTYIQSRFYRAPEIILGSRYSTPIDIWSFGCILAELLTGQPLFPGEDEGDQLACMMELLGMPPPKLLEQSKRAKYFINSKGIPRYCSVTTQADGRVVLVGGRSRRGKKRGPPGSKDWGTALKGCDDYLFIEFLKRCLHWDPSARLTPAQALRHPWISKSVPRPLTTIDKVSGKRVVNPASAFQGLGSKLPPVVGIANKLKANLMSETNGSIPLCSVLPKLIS
Kind of assay: Inhibition of human recombinant DYRK3 expressed in Escherichia coli using GRSRSRSRSRSR as substrate.

For assay [9], the target named is T2, Dual specificity tyrosine-phosphorylation-regulated kinase 2 (Homo sapiens, UniProt Q92630).
T2 sequence (Q92630 whole entry): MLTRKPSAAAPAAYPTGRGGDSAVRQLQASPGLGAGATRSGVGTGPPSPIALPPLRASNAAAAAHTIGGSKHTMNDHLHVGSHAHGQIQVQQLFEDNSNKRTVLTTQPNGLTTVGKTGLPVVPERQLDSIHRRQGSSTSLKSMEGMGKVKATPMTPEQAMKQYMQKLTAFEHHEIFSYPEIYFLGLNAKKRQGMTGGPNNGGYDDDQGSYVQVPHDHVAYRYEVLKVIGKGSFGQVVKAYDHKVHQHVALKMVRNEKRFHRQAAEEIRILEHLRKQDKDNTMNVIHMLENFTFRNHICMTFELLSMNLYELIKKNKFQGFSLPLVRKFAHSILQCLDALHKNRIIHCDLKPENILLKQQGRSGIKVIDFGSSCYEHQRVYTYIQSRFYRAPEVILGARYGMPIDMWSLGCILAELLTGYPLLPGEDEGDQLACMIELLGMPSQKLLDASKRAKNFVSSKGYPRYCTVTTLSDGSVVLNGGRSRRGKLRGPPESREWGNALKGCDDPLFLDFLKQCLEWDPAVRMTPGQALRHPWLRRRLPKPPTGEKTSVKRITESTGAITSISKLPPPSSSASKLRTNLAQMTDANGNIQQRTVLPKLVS
Kind of assay: Inhibition of human recombinant DYRK2 expressed in Escherichia coli using GRSRSRSRSRSR as substrate.

Assay [10] concerns the target Dual specificity tyrosine-phosphorylation-regulated kinase 1B (Homo sapiens, UniProt Q9Y463).
Assay [11] has as its target Dual specificity tyrosine-phosphorylation-regulated kinase 1A (Homo sapiens, UniProt Q13627). Kind of assay: Inhibition of human recombinant DYRK1A expressed in Escherichia coli using GRSRSRSRSRSR as substrate.
In assay [12] the target is Dual specificity protein kinase CLK4 (Mus musculus, UniProt O35493). Put plainly: Inhibition of mouse recombinant CLK4 expressed in Escherichia coli using GRSRSRSRSRSR as substrate.
Chain of Dual specificity protein kinase CLK4 (O35493 whole entry): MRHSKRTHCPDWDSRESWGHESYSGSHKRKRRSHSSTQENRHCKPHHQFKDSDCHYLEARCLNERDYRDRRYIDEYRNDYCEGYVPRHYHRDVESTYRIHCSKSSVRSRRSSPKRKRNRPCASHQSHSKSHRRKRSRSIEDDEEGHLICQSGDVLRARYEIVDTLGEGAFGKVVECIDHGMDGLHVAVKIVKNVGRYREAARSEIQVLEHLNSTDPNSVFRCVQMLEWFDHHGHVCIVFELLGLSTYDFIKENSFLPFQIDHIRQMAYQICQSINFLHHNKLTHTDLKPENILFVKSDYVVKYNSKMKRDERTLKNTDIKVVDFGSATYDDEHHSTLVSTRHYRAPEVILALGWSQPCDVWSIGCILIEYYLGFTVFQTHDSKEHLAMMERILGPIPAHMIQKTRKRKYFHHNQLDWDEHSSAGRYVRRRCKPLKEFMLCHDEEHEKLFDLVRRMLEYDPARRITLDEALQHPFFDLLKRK
Assay [13] concerns the target Cyclin-dependent kinase 5/CDK5 activator 1 (Homo sapiens, UniProt Q00535). Kind of assay: Inhibition of human recombinant CDK5/p25 using [gamma-33P]-ATP after 30 mins by scintillation counting. The assay is classed as protein-complex assay.

Chain of CDK9/cyclin T1 (O60563 whole entry): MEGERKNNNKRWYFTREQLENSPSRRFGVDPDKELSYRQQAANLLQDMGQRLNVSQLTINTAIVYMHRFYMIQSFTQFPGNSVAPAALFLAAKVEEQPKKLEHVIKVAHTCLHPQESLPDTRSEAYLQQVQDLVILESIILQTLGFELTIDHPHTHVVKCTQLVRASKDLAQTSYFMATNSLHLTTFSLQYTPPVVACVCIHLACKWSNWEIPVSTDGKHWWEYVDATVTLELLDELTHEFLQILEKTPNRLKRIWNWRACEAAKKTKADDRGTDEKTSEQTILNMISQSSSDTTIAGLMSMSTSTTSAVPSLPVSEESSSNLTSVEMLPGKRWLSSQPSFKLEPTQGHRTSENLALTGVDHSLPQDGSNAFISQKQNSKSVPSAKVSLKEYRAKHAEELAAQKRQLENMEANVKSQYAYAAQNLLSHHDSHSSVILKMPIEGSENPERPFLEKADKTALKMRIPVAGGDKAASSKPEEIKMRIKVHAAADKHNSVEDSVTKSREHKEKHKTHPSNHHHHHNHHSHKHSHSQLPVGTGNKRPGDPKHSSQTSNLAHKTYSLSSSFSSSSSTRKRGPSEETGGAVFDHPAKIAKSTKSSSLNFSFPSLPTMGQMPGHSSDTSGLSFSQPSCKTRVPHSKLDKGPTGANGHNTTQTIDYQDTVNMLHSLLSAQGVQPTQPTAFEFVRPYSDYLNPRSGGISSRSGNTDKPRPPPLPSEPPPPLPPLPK
Chain of CDK9/cyclin T1 (P50750 whole entry): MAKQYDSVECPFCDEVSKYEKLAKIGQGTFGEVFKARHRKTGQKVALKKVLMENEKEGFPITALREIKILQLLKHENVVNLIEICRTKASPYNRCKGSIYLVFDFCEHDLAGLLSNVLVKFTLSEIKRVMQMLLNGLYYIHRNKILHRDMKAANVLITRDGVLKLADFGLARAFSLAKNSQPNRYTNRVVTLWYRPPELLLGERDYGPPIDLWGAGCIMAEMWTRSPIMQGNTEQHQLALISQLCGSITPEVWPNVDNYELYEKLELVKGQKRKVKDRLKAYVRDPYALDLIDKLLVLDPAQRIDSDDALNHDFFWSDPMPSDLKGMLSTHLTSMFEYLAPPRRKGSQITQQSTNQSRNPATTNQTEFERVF
Chain of Dual specificity protein kinase CLK2 (O35491 whole entry): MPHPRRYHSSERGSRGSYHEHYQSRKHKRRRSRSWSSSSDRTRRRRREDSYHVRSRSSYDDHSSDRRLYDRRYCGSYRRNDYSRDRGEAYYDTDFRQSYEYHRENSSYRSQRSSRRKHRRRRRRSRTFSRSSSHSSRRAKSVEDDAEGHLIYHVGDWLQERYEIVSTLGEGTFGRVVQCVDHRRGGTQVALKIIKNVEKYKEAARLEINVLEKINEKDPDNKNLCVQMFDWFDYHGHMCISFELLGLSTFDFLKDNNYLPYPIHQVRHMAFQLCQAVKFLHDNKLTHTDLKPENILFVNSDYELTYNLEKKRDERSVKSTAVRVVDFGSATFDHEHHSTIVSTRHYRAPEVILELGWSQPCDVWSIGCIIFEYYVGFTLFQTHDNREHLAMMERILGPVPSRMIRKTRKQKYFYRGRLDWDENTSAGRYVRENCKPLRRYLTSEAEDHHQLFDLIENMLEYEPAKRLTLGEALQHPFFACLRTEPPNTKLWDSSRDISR
Chain of Cyclin-dependent kinase 5/CDK5 activator 1 (Q00535 whole entry): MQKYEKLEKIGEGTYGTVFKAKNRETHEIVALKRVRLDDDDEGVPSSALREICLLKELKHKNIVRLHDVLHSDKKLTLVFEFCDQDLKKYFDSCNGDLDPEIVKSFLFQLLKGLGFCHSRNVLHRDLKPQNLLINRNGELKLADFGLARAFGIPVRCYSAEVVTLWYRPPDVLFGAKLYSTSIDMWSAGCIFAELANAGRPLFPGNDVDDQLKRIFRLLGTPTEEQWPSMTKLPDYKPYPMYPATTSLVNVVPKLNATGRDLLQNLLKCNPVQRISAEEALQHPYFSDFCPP
Chain of Cyclin-dependent kinase 5/CDK5 activator 1 (Q15078 whole entry, further chain): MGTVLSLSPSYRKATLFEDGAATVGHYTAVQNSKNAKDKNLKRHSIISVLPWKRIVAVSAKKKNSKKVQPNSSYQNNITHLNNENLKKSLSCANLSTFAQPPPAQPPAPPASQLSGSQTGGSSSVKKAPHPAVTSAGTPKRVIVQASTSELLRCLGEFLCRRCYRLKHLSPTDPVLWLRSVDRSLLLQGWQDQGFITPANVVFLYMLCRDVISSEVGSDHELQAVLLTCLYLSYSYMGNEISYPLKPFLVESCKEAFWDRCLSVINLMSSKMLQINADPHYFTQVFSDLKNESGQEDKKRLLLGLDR
Chain of Dual specificity tyrosine-phosphorylation-regulated kinase 1B (Q9Y463 whole entry): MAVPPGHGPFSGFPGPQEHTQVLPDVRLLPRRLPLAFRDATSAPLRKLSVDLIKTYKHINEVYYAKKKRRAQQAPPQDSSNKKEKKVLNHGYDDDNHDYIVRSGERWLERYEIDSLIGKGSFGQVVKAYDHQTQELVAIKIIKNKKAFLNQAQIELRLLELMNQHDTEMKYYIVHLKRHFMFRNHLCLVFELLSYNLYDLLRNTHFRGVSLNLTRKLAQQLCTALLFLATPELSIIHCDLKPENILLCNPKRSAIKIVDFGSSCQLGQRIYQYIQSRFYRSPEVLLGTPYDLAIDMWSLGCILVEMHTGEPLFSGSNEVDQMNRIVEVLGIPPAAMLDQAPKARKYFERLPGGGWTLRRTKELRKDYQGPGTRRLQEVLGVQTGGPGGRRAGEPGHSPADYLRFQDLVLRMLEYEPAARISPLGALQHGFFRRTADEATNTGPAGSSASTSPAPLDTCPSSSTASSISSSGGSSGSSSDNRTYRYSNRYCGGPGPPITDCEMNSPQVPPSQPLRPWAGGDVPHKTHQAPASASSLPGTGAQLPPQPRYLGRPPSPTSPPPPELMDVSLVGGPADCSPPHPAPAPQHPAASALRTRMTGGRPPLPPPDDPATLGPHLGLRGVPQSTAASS
Chain of Dual specificity protein kinase CLK1 (P22518 whole entry): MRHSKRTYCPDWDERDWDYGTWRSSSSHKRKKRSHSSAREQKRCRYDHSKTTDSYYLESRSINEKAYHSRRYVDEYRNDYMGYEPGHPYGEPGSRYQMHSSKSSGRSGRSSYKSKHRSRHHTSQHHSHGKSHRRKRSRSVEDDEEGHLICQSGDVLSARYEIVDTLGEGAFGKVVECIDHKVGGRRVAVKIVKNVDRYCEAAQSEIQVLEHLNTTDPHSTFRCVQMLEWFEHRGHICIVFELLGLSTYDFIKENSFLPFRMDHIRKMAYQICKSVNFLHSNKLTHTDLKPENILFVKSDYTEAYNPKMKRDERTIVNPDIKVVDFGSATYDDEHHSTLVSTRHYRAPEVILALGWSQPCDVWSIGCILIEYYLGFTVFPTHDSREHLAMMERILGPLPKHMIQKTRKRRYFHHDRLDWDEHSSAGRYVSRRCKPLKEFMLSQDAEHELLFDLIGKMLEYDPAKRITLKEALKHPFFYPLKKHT

Regarding `O=C1NC(Nc2ccccc2)=N/C1=C\c1ccc2c(c1)OCO2`, the IC50 in assay [1] is 0.73 µM; in assay [2], 3 µM; in assay [3], 0.32 µM; in [4], 0.035 µM; in assay [5], over 10 µM; at CDK9/cyclin T1 it was over 10 µM. Also, the IC50 (at CDK2/Cyclin A2; in [6]) was over 10 µM each time.
With `NCCOCCOCCOc1ccc(NC2=N/C(=C\c3ccccc3)C(=O)N2)cc1`, the outcome (in the assay listed under Mus musculus; in [7]) was Active. Further, the IC50 is 40 µM in [1]; over 10 µM in assay [8]; over 10 µM in [9]; over 10 µM in assay [10]; 8.5 µM in assay [11]; over 10 µM in [12]. The IC50 (in assay [2]; in [3]; in assay [4]; in [5]; on CDK9/cyclin T1; in assay [13]) was over 10 µM in each case. The IC50 (on CDK2/Cyclin A2; in assay [6]) was over 10 µM in each case.
As for `NCCOCCOCCOCCOc1ccc(NC2=N/C(=C\c3ccc4c(c3)OCO4)C(=O)N2)cc1`, the outcome (in the assay listed under Mus musculus; in assay [7]) was Active. Also, the IC50 in [1] was 0.2 µM; in [8], 0.18 µM; in assay [9], 0.13 µM; in [10] it was 0.072 µM; in assay [11], 0.028 µM; in assay [12] it was 0.061 µM. The IC50 in [2] was 0.55 µM; in assay [3], 0.21 µM; in assay [4], 0.061 µM; in [5] it was over 10 µM; on CDK9/cyclin T1 it was 3.7 µM; in [13], over 10 µM. For the same compound, the IC50 (at CDK2/Cyclin A2; in assay [6]) was over 10 µM in each case.
`O=C1NC(Nc2ccccc2)=N/C1=C\c1ccccc1`: the IC50 is over 100 µM in assay [1]; over 10 µM in assay [8]; over 10 µM in assay [9]; over 10 µM in assay [10]; over 100 µM in assay [11]; over 10 µM in [12]. Moreover, the IC50 (in assay [2]; in assay [3]; in assay [4]; in [5]; at CDK9/cyclin T1; in [13]) was over 10 µM throughout. The IC50 (on CDK2/Cyclin A2; in assay [6]) was over 10 µM each time.
`NCCOCCOCCOc1ccc(NC2=N/C(=C\c3ccc4c(c3)OCO4)C(=O)N2)cc1`: the outcome (in the assay filed under Mus musculus; in assay [7]) was Active. Further, the IC50 in [1] was 0.27 µM; in [8] it was 0.2 µM; in assay [9] it was 0.15 µM; in [10] it was 0.11 µM; in assay [11], 0.05 µM; in assay [12], 0.081 µM. Also, the IC50 in [2] was 0.81 µM; in assay [3] it was 0.28 µM; in assay [4], 0.075 µM; in [5], over 10 µM; on CDK9/cyclin T1, 7.4 µM; in assay [13], over 10 µM. In addition, the IC50 (at CDK2/Cyclin A2; in assay [6]) was over 10 µM each time.
As to `NCCOCCOCCO`, the IC50 in assay [1], in assay [8], in [9], in assay [10], in [11] and in assay [12] was over 10 µM throughout. Further, the IC50 (in assay [2]; in assay [3]; in [4]; in assay [5]; at CDK9/cyclin T1; in assay [13]) was over 10 µM in each case. For the same compound, the IC50 (on CDK2/Cyclin A2; in assay [6]) was over 10 µM throughout.
